Experimental data published in ChEMBL document CHEMBL2311278, “Novel fluorescent cephalosporins: synthesis, antimicrobial activity and photodynamic inactivation of antibiotic resistant bacteria” (2013).
The source made the active and inactive calls. The rule behind the calls is not given here.

Tests used:
[1] = tested on: Staphylococcus aureus ATCC 25923; assay: Binding affinity to Staphylococcus aureus ATCC 25923 assessed per 10^8 cells/ml at 50 uM after overnight incubation by fluorescence analysis
Staphylococcus aureus [2] = assay: Binding affinity to methicillin-resistant Staphylococcus aureus MRSA1 assessed per 10^8 cells/ml at 50 uM after overnight incubation by fluorescence analysis; assay type: functional, organism-based
In short: (§1)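 Incubated with compound, then pelleted, dissolved in 2% SDS, held at 4 °C overnight and sonicated 30 min. Fluorescence intensity compared with that of free compound (50 µM, or 5 µM for the more fluorescent analogue); expressed per 10⁸ cells/mL.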

Staphylococcus aureus [3] = assay: Binding affinity to methicillin-resistant Staphylococcus aureus MRSA2 assessed per 10^8 cells/ml at 50 uM after overnight incubation by fluorescence analysis; assay type: functional, organism-based
In short: as §1

Staphylococcus aureus [4] = assay: Binding affinity to methicillin-resistant Staphylococcus aureus MRSA1 assessed per 10^8 cells/ml at 5 uM after overnight incubation by fluorescence analysis; assay type: functional, organism-based
In short: as §1

Klebsiella pneumoniae [5] = assay: Photodynamic inactivation of Klebsiella pneumoniae ATCC 700603 assessed as lethality at 6 uM after overnight incubation by traditional surface plating method in presence of 126 J/cm 2 white light irradiation; assay type: functional
In short: (§2)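 Mixed 1:1 with compound and kept in the dark at 37 °C for 30 min with shaking, then exposed to filtered xenon white light (400–800 nm, 350 mW/cm²). Cells diluted in PBS, ~10⁴ CFU/mL plated on LB agar and grown overnight at 37 °C. Treated-and-irradiated CFU divided by untreated, unirradiated CFU; triplicate. Dark controls had no irradiation.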

[6] = tested on: Staphylococcus aureus ATCC 25923; assay: Binding affinity to Staphylococcus aureus ATCC 25923 assessed per 10^8 cells/ml at 5 uM after overnight incubation by fluorescence analysis
Staphylococcus aureus [7] = assay: Binding affinity to methicillin-resistant Staphylococcus aureus MRSA2 assessed per 10^8 cells/ml at 5 uM after overnight incubation by fluorescence analysis; assay type: functional, organism-based
In short: as §1

Klebsiella pneumoniae [8] = assay: Photodynamic inactivation of Klebsiella pneumoniae ATCC 700603 assessed as lethality at 10 uM after overnight incubation by traditional surface plating method in presence of 350 mW/cm2 white light irradiation; assay type: functional
In short: as §2

Klebsiella pneumoniae [9] = assay: Antibacterial activity against Klebsiella pneumoniae ATCC 700603 assessed as lethality at 10 uM after overnight incubation by traditional surface plating method; assay type: functional
In short: as §2

Staphylococcus aureus [10] = assay: Antibacterial activity against methicillin-resistant Staphylococcus aureus MRSA1 after 24 hrs; assay type: functional; conditions: MRSA1, 24 h
In short: (§3)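 Broth microdilution in Mueller–Hinton medium. Inocula grown from single colonies at 35 °C to 10⁸ CFU/mL by turbidimetry, then added at ~10⁶ CFU/mL to serial dilutions of compound starting at 256 µg/mL (stocks in ddH2O). Incubated 37 °C for 24 h.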

[11] = tested on: metallo-beta-lactamase CcrA (Bacteroides fragilis); assay: Activity at Bacteroides fragilis metallo-beta-lactamase CcrA expressed in Escherichia coli BL21 (DE3) by Michaelis-Menten equation analysis
[12] = Binding affinity to Klebsiella pneumoniae ATCC 700603 at 50 uM after overnight incubation by confocal image analysis
Staphylococcus aureus [13] = assay: Binding affinity to methicillin-resistant Staphylococcus aureus MRSA2 at 50 uM after overnight incubation by confocal image analysis; assay type: functional, organism-based
In short: (§4)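 Incubated with 50 µM compound in the dark with shaking, washed twice in PBS and imaged by confocal fluorescence and differential interference contrast microscopy.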

Klebsiella pneumoniae [14] = assay: Antibacterial activity against Klebsiella pneumoniae ATCC 700603 after 24 hrs; assay type: functional; conditions: ATCC 700603, 24 h
In short: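 Broth microdilution in Mueller-Hinton medium. A single LB-plate colony was grown in Mueller-Hinton broth at 35 °C for 2–6 h to 10⁸ CFU/mL by turbidimetry. Compounds were dissolved in ddH₂O and serially diluted in Mueller-Hinton medium from 256 downward. About 10⁶ CFU/mL bacteria were added, and plates were incubated at 37 °C for 24 h.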

Staphylococcus aureus [15] = assay: Binding affinity to methicillin-resistant Staphylococcus aureus MRSA1 at 50 uM after overnight incubation by confocal image analysis; assay type: functional, organism-based
In short: as §4

Klebsiella pneumoniae [16] = assay: Photodynamic inactivation of Klebsiella pneumoniae ATCC 700603 assessed as lethality at 6 uM after overnight incubation by traditional surface plating method in presence of 189 J/cm 2 white light irradiation; assay type: functional
In short: as §2

Staphylococcus aureus [17] = assay: Antibacterial activity against methicillin-resistant Staphylococcus aureus MRSA2 after 24 hrs; assay type: functional; conditions: MRSA2, 24 h
In short: as §3

[18] = tested on: metallo-beta-lactamase L1 (Stenotrophomonas maltophilia); assay: Activity at Stenotrophomonas maltophilia metallo-beta-lactamase L1 expressed in Escherichia coli BL21 (DE3) by Michaelis-Menten equation analysis

SMILES	Activity [1] [µM]	Activity (Staphylococcus aureus [2]) [µM]	Activity (Staphylococcus aureus [3]) [µM]	Activity (Klebsiella pneumoniae [5])	MIC (Staphylococcus aureus [10]) [µg/mL]	Km [11] [µM]	Vmax [11] [µM/s]	kcat [11] [s⁻¹]	MIC (Klebsiella pneumoniae [14]) [µg/mL]	MIC (Staphylococcus aureus [17]) [µg/mL]	Km [18] [µM]	Vmax [18] [µM/s]	kcat [18] [s⁻¹]	also measured
O=C(O)c1cc2ccccc2oc1=O	0.68	0.71	0.81	–	–	–	–	–	–	–	–	–	–	–
O=C(O)c1cc2c(ccc3ccccc32)oc1=O	–	–	–	inactive	–	–	–	–	–	–	–	–	–	Activity (Staphylococcus aureus [4]): 0.03 µM; Activity [6]: 0.044 µM; Activity (Staphylococcus aureus [7]): 0.033 µM
O=C(Cc1cccs1)N[C@@H]1C(=O)N2C(C(=O)O)=C(CSc3ccc(NC(=O)c4cc5ccccc5oc4=O)cc3)CS[C@H]12	2.13	2.15	1.82	84%	> 128	38.3	1.05	209	> 128	> 128	6.02	0.471	23.5	Activity (Klebsiella pneumoniae [8]): >65%; Activity (Klebsiella pneumoniae [9]): <5%; Activity [12]: Active; Activity (Staphylococcus aureus [13]): Active; Activity (Staphylococcus aureus [15]): Active; Activity (Klebsiella pneumoniae [16]): >95%
O=C(Cc1cccs1)N[C@@H]1C(=O)N2C(C(=O)O)=C(CSc3ccc(NC(=O)c4cc5c(ccc6ccccc65)oc4=O)cc3)CS[C@H]12	6.59	3.14	2.95	inactive	> 128	24.4	0.604	121	> 128	> 128	20.2	0.59	29.5	–
